Compounds with a hit are over-represented: about 5.5% of the library has one in this group of screens.
WT yeast gro inh = growth inhibition of WT yeast, mitochondrial fusion screen. mitochondrial fusion phenotypic screen, WT strain. inhibition, % at 10 µM. 190,000 compounds, 2.1% hits. AID 1362; in the data active = inhibition above about 58%; tested in S. cerevisiae
Cl transport mod = KCC2 (human) Cl- transport modulation. B-score of Tl+ flux slope (higher = more flux/activation; lower = inhibition) at 10 µM. 190,000 compounds, 2.2% hits. KCC2 cells, thallium flux FluoZin-2 fluorescence;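 active = thallium flux slope and its plate-corrected score both differing from the plate sample mean at a set confidence after two filtering rounds, in either direction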;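 also: slope of fluorescence scaled to starting intensity during 10 to 20 s after thallium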
Target sequence (Q9H2X9 whole entry, looked up): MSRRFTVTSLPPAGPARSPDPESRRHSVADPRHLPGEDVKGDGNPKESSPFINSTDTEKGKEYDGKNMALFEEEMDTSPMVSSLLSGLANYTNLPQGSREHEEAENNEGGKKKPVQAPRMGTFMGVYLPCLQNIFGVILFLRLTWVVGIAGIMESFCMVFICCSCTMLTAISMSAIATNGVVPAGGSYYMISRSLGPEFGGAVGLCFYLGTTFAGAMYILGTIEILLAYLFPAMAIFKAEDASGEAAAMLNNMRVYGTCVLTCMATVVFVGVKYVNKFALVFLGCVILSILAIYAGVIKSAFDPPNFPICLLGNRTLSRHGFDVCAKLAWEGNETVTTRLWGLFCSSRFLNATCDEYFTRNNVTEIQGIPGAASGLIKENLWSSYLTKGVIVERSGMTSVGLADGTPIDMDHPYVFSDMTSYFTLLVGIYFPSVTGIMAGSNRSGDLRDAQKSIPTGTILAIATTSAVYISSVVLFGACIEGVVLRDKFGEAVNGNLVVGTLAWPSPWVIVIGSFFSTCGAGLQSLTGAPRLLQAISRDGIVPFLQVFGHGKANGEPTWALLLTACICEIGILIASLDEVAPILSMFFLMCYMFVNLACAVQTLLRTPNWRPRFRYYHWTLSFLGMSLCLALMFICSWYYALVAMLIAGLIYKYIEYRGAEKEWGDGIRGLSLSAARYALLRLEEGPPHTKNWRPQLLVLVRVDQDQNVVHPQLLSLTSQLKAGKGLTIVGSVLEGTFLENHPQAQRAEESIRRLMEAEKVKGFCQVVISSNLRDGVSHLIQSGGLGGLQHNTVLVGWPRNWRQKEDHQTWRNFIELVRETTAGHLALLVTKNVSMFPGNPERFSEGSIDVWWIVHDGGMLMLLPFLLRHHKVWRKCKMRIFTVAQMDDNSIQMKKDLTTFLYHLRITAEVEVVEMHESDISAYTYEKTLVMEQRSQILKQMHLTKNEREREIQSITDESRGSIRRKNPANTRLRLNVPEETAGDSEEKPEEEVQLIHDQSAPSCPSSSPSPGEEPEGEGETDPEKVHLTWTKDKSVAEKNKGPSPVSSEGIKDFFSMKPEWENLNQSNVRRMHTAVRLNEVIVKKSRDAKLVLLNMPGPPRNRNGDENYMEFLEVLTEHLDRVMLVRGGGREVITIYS
Yeast lifespan up = yeast lifespan extension; S. cerevisiae growth with nicotinamide, OD615; deaD strain in restrictive glucose medium; inhibition of the nicotinamide effect, % at 10 µM; 130,000 compounds, 0.68% hits; AID 775;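 active = inhibition above a set limit, placed 3 SD over the median of all compounds, cut at about 26% in these data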;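 also: 0% = nicotinamide-treated wells and 100% = cells grown without nicotinamide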
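assay system = DeaD-strain S. cerevisiae | measured by = absorbance at 615 nm | probe or stimulus = nicotinamide 1.5 mM | buffer or medium = CSMM-D glucose medium, restrictive | times = 48 h at 30 °C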
RAM inhibit = blocks the yeast RAM network; AID 868; inhibition, % at 50 µM; 190,000 compounds, 1.8% hits; S. cerevisiae dse1pr::URA3 reporter, 5-FOA growth OD615, 2 d; analog-sensitive cbk1-as2 kinase mutant strain;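 active = inhibition above a set limit, 3 SD over mean compound inhibition, cut at about 8.4% in these data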;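 also: 0% = DMSO-only wells with no growth and 100% = 10 µM 1-NA-PP1 full growth; inhibition rescues growth on 5-FOA so higher OD means more RAM inhibition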
Yeast growth inh = chemicals that inhibit yeast BB579 growth in restrictive medium (lifespan-shortening candidates); S. cerevisiae BB579 growth, OD615, 48 h; 140,000 compounds, 0.51% hits; inhibition, % at 10 µM;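 active = inhibition above a set limit, 3 SD over the mean compound inhibition, cut at about 44% in these data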
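System: Saccharomyces cerevisiae DeaD strain BB579, replicative lifespan model yeast. Buffer or medium: restrictive glucose-based CSMM-D medium. Doses: one dose, 10 µM compound with 0.25% DMSO. Timing: 4 h preincubation and 48 h exposure at 30 °C. Detection: turbidity as optical density at 615 nm. Benchmarks: amphotericin B 10 µg/mL, positive.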
KCC2 sec1 = KCC2 (human) modulation, secondary assay | normalised thallium flux (F/F0 slope) at 10 µM | shares compounds with Cl transport mod | 3,700 compounds, 15% hits | HEK293-KCC2, thallium flux, FluoZin2 fluorescence; hits give high values;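 active = thallium flux slope above the same plate's solvent-only control mean plus 3 SD; inconclusive = the two replicate wells disagree; inactive = no significant difference from solvent-only control wells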
KCC2 bumet counter = thallium flux despite bumetanide block in KCC2 cells, secondary assay 3. shares compounds with Cl transport mod. HEK293-KCC2 + bumetanide/ouabain, thallium flux FluoZin2; hits give high values. normalized thallium flux at 10 µM. 3,700 compounds, 49% hits. AID 1714;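 active = thallium entry rate above the same plate's blocked-transporter control wells by more than 3 SD; inconclusive = the two repeat wells disagree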;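 also: raw slope of fluorescence over initial fluorescence between 10 and 20 s after thallium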
KCC2 secondary2 = confirmation of human KCC2 transport modulators. shares compounds with Cl transport mod. HEK293-KCC2, thallium flux FluoZin2 fluorescence; actives lie on both sides; F/F0 rise rate, 10–20 s post-thallium. normalized thallium flux at 10 µM. 3,700 compounds, 23% hits;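 active = thallium flux slope more than 3 SD above or below the plate's solvent-only control mean, mostly below; inconclusive = the two repeat wells disagreed; inactive = no significant shift from solvent-only controls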;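 also: raw slope with 0.1% DMSO as baseline and bumetanide as block control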
HEK293 Tl flux = acts in parental HEK cells, KCC2 counter-screen; HEK293 parental cells, thallium flux FluoZin2, ouabain; baseline-ratio fluorescence slope, 10–20 s after thallium; 3,700 compounds, 46% hits; shares compounds with Cl transport mod; thallium flux rate (normalised fluorescence) at 10 µM;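 active = thallium flux rate significantly above the same plate's solvent-only control wells, beyond their mean plus 3 SD; inconclusive = the two replicate wells gave conflicting results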
KCC2 retest ouab = KCC2 (human) modulation, ouabain retest; raw Tl+ flux slope (below DMSO = inhibition, above = activation) at 10 µM; 3,700 compounds, 48% hits; shares compounds with Cl transport mod; HEK293-KCC2, thallium flux FluoZin2 fluorescence; bidirectional: low = inhibitor, high = activator;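 active = thallium flux slope beyond 3 SD from same-plate DMSO control mean in most replicates, usually higher, sometimes lower; inconclusive = repeat tests gave conflicting results; inactive = no significant difference from controls in most replicates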;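 also: slope of initial-normalized fluorescence between seconds 10 and 20 after thallium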
HEK counter2 = counter-screen for KCC2 modulators: effect in parental HEK293 cells; shares compounds with Cl transport mod; thallium flux FluoZin-2 fluorescence slope; AID 1718; 3,700 compounds, 33% hits; thallium flux slope at 10 µM;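 active = thallium flux slope above the same plate's solvent-control mean plus 3 SD in both duplicate wells; inconclusive = duplicate wells that disagreed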;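 also: run without ouabain in cells lacking the KCC2 cotransporter; slope of fluorescence scaled to its starting value between 10 and 20 s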
The depositor's hits bear a star; ? = inconclusive; · = no result shown.

SMILES	WT yeast gro inh	Cl transport mod	Yeast lifespan up	RAM inhibit	Yeast growth inh	KCC2 sec1	KCC2 bumet counter	KCC2 secondary2	HEK293 Tl flux	KCC2 retest ouab	HEK counter2
Cc1ccc(C(=O)NC(=S)NCC2CCCO2)cc1Br (stereo not drawn)	8	12*	-4	-1	-36	0.01	0.022*	0.034	0.028*	0.028*	0.012
O=C(N/N=C/c1ccncc1)c1ccc(COc2cccc3cccnc23)cc1	12	-2.7	·	1	·	·	·	·	·	·	·
Cc1cccc(NC(=S)NNC(=O)c2ccc3c(c2)OCO3)c1	-2	2.5	0	3	-17	·	·	·	·	·	·
Clc1ccc(Sc2oc(/C=N/n3cnnc3)cc2Br)cc1	19	-0.012	-7	3	-2	·	·	·	·	·	·
O=C(NCCN1C(=O)C2C3C=CC(C3)C2C1=O)Nc1ccccc1O (stereo not drawn)	-4	-0.91	-9	0	-19	0.0088	?	0.031	0.0081	0.021	0.011
CCc1cc2ccc(OC)cc2nc1SCC(=O)N1CCN(C(=O)c2ccco2)CC1	·	-4.1*	·	·	·	0.0057	0.0039	0.024*	0.0052*	0.012*	0.0084*
CCn1c(COc2ccc(OC)cc2)nnc1SCc1nc2ccccc2c(=O)[nH]1	-2	0.86	·	1	·	·	·	·	·	·	·
O=C(NCc1ccc2c(c1)OCO2)c1ccc(COc2cccc(Cl)c2)o1	69*	-6.9*	-17	6	2	0.0079	0.0048	0.035	0.004	?	0.012
O=C(c1coc2ccccc2c1=O)N1CCN(c2cccc(C(F)(F)F)c2)CC1	12	-4*	-3	2	-37	0.011	0.0075	0.033	0.0074	0.022	0.01
Cc1ccc(S(=O)(=O)Nc2cccc3cccnc23)cc1	53	13*	-4	3	-4	?	0.066*	0.032	0.02*	0.035*	?
Clc1ccc(SCCCCN2CCNCC2)cc1	37	0.0031	-6	-1	13	·	·	·	·	·	·
Nn1c(SC/C=C/c2ccccc2)nnc1-c1ccncc1	6	-0.29	-17	3	-41	·	·	·	·	·	·
CN1CCN(S(=O)(=O)c2ccc(-c3ccc(S(=O)(=O)N4CCN(C)CC4)cc3)cc2)CC1	12	·	·	·	·	·	·	·	·	·	·
C=CCNC(=O)NC(=O)CSc1nc2cc([N+](=O)[O-])ccc2n1-c1cccc(C(F)(F)F)c1	1	7.6*	-2	5	-18	0.0079	0.014*	0.032	0.011*	?	0.0095
Cc1ccc(Nc2nc3nonc3[nH]c2=O)cc1C	-7	-2.6	-6	2	-25	·	·	·	·	·	·
COc1ccc(C(C)=O)cc1COC(=O)C(CO)NS(=O)(=O)c1ccc(Br)cc1 (stereo not drawn)	-4	-0.5	·	0	·	·	·	·	·	·	·
COP(=O)(OC)C(Nc1ccc([N+](=O)[O-])cc1)c1ccccc1 (stereo not drawn)	·	-0.43	·	·	·	·	·	·	·	·	·
O=C(C1CCC(CNc2nc(=S)[nH]c3ccccc23)CC1)N1CCN(c2ccc(F)cc2)CC1 (stereo not drawn)	0	-7.5*	·	1	·	0.0051	0.0046	0.022*	0.006*	0.01*	0.0087
CCOc1cc(/C=N\Nc2nc(Nc3ccccc3)nc(N3CCOCC3)n2)ccc1OC(=O)c1ccco1	-7	-1.4	-5	5	-8	·	·	·	·	·	·
CCCCCC1(C)NC(=S)N(c2ccccc2)N1 (stereo not drawn)	38	-0.27	·	0	·	·	·	·	·	·	·
N#CC1=C(S)N=C(N)C(c2nc(-c3ccccc3)cs2)C12CCCCC2 (stereo not drawn)	-15	-3.9*	-3	3	-55	0.0094	0.006	0.022*	0.0069	0.016*	0.0097
S=C(Nc1ccc(Cl)cc1)c1sc(N2CCCCC2)nc1N1CCOCC1	38	-0.17	-3	2	-1	·	·	·	·	·	·
CCOC(=O)CC1C(=O)NCCN1c1nc2c(C)cccn2c(=O)c1/C=C1\SC(=S)N(CC(C)C)C1=O (stereo not drawn)	·	-9*	·	·	·	0.00069*	-0.0059*	0.014*	-0.0023*	-0.0016*	0.0041*
O=C(CCNC(=O)Cn1ccc2ccccc2c1=O)NCCN1CCN(c2cccc(Cl)c2)CC1	0	4.6*	-6	0	-22	0.0059	0.0042	0.03	0.0077	0.019	0.01
COCc1cc(N2CCCC2)nc(-c2ccccc2)n1	-11	-3.5*	·	3	·	0.0066	0.0042	0.028	0.0067	0.018	0.0096
SMILES	WT yeast gro inh	Cl transport mod	Yeast lifespan up	RAM inhibit	Yeast growth inh	KCC2 sec1	KCC2 bumet counter	KCC2 secondary2	HEK293 Tl flux	KCC2 retest ouab	HEK counter2
Cc1nn2c([nH]c(=O)c3ccccc32)c1C=O	15	3.4*	-27	-1	30	0.01	0.01*	0.032	?	?	0.0091
Oc1oc(-c2ccccc2)nc1/C=N/c1nccs1	-9	14*	-1	6	-1	0.016*	0.082*	0.032	0.017*	0.044*	0.012*
C/C=N\NC(=O)COc1cc(C)ccc1C	-2	1.1	·	0	·	·	·	·	·	·	·
C/C(=N\Nc1cc(C)nc(-c2ccccc2O)n1)c1ccccc1	47	-0.28	·	1	·	·	·	·	·	·	·
CC(=O)Nc1ccc2c(c1)ncn2-c1ccc(C)cc1	-3	·	·	0	·	·	·	·	·	·	·
O=C(CCc1nnc(-c2ccc3c(c2)OCO3)o1)N1CCC(c2ccc(F)cc2)C1 (stereo not drawn)	-11	-4.8*	·	5	·	0.0071	0.0041	0.022*	0.0062*	0.014*	?
COc1ccccc1C1CC(c2cccs2)=Nc2ccccc2S1 (stereo not drawn)	0	0.66	-8	1	-92	·	·	·	·	·	·
CCOc1ccccc1NC(=S)N1CCC(NC(=O)C(C)(C)C)CC1	15	0.89	·	1	·	·	·	·	·	·	·
CCCNC(=O)c1ccccc1NC(=O)COc1ccc(OC)cc1	1	6.5*	-7	1	-26	0.009	?	0.033	0.008	0.021	0.011
COc1cccc(-n2c(=O)n(Cc3ccccc3)c(=O)c3[nH]cnc32)c1	·	0.068	·	·	·	·	·	·	·	·	·
CCC(c1nnnn1Cc1cccs1)N1CCN(c2nc3ccccc3s2)CC1 (stereo not drawn)	49	-4*	-1	1	-22	0.0069	0.0041	?	0.0063*	0.014*	0.011

Compound activity: PubChem, several laboratories
